Assay [1] in a line: Antiplatelet activity in rabbit platelet rich plasma assessed as inhibition of ADP-induced platelet aggregation at 0.1 mM preincubated for 5 mins followed by ADP addition measured after 5 mins by Born's turbidimetric method relative to control. As to conditions: Oryctolagus cuniculus. Format: functional. An outline of the steps: (§1)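 Rabbit PRP was taken from centrifugation supernatant, and PPP was obtained at 3000 rpm for 10 min. PRP was pretreated in duplicate with test agent or vehicle for 5 min at 37 °C, then given ADP (10 µM) or AA (1 mM). Aggregation was followed turbidimetrically by optical density. Results are % inhibition versus vehicle-treated, inducer-exposed samples, n = 6, mean ± SD.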

The nature of assay [2]: Antiplatelet activity in rabbit platelet rich plasma assessed as inhibition of arachidonic acid-induced platelet aggregation at 0.1 mM preincubated for 5 mins followed by arachidonic acid addition measured after 5 mins by Born's turbidimetric method relative to control. Format: functional. The following applies: Oryctolagus cuniculus. An outline of the steps: as §1
The nature of assay [3]: Neuroprotective activity against H2O2-induce cell damage in rat PC12 cells assessed as cell viability at 10 uM preincubated for 1 hr followed by H2O2 induction measured after 3 hrs by MTT assay (reference value: 50.85%). Format: functional. As to conditions: PC-12, read-out: Activity.
Assay [4] has as its system PC-12. Description: Neuroprotective activity against H2O2-induce cell damage in rat PC12 cells assessed as cell viability at 10 uM preincubated for 1 hr followed by H2O2 induction measured after 3 hrs by MTT assay. Format: functional, cell-based. (In general: Tetrazolium dyes change colour on reduction, which living cells bring about.)
The subject of assay [5] is PC-12. Nature of the assay: Antioxidant activity in rat PC12 cells assessed as reduction of H2O2/Fe2+-mediated hydroxyl radical formation at 10 uM preincubated for 1 hr followed by H2O2/Fe2+ addition by Griess assay. Format: functional. An outline of the steps:
(§2)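 PC12 cells grown in DMEM with 10% heat-inactivated horse serum, 5% FBS, 1.0 mM sodium pyruvate, penicillin/streptomycin, 37 °C, 5% CO2. Cells pretreated in triplicate for 1 h, then exposed to 1 mM H2O2/20 µM Fe2+ (pH 7.4). After a medium change, cells were collected in 0.5 mL phosphate buffer (pH 7.4). Hydroxyl radical activity was read by Griess assay.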
(In general: Griess reagent forms a coloured azo dye with nitrite.)

In assay [6] the test system is PC-12. Description: Antioxidant activity in rat PC12 cells assessed as reduction of NADH-mediated superoxide anion radical formation at 10 uM preincubated for 1 hr followed by NADH addition by NBT assay. Format: functional. The method in brief:
(§3)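 PC12 cells were cultured as for the other PC12 assays and pretreated in triplicate for 1 h. Each tube then received DMSO, 468 µM NADH and 300 µM NBT. Superoxide activity was read by NBT assay, with DMSO used to fully dissolve the formazan.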

The nature of assay [7]: Antiplatelet activity in rabbit platelet rich plasma assessed as inhibition of ADP-induced platelet aggregation at 0.1 mM preincubated for 5 mins followed by ADP addition measured after 5 mins by Born's turbidimetric method in presence of edaravone relative to control. As to conditions: Oryctolagus cuniculus. Format: functional. An outline of the steps:
as §1

Assay [8] can be described thus: Antiplatelet activity in rabbit platelet rich plasma assessed as inhibition of arachidonic acid-induced platelet aggregation at 0.1 mM preincubated for 5 mins followed by arachidonic acid addition measured after 5 mins by Born's turbidimetric method in presence of edaravone relative to control. Format: functional. As to conditions: Oryctolagus cuniculus. The method in brief:
as §1

A short description of assay [9]: Neuroprotective activity against H2O2-induce cell damage in rat PC12 cells assessed as cell viability at 10 uM preincubated for 1 hr followed by H2O2 induction measured after 3 hrs by MTT assay in presence of edaravone (reference value: 50.85%). Format: functional. As to conditions: PC-12, read-out: Activity.
Assay [10] relates to PC-12. Nature of the assay: Antioxidant activity in rat PC12 cells assessed as reduction of H2O2/Fe2+-mediated hydroxyl radical formation at 10 uM preincubated for 1 hr followed by H2O2/Fe2+ addition by Griess assay in presence of edaravone. Format: functional. An outline of the steps: as §2
The test system of assay [11] is PC-12. Nature of the assay: Antioxidant activity in rat PC12 cells assessed as reduction of NADH-mediated superoxide anion radical formation at 10 uM preincubated for 1 hr followed by NADH addition by NBT assay in presence of edaravone. Format: functional. The method in brief: as §3
The nature of assay [12]: Neuroprotective activity against H2O2-induce cell damage in rat PC12 cells assessed as cell viability at 1 uM preincubated for 1 hr followed by H2O2 induction measured after 3 hrs by MTT assay (reference value: 50.85%). Format: functional. As to conditions: PC-12, read-out: Activity.
Assay [13] is described as follows: Antiplatelet activity in rabbit platelet rich plasma assessed as inhibition of ADP-induced platelet aggregation at 0.1 mM preincubated for 5 mins followed by ADP addition measured after 5 mins by Born's turbidimetric method in presence of NBP relative to control. Format: functional. The following applies: Oryctolagus cuniculus. The method in brief:
as §1

Assay [14] can be described thus: Antiplatelet activity in rabbit platelet rich plasma assessed as inhibition of arachidonic acid-induced platelet aggregation at 0.1 mM preincubated for 5 mins followed by arachidonic acid addition measured after 5 mins by Born's turbidimetric method in presence of NBP relative to control. Format: functional. As to conditions: Oryctolagus cuniculus. An outline of the steps: as §1

Assay [15] in a line: Neuroprotective activity against H2O2-induce cell damage in rat PC12 cells assessed as cell viability at 10 uM preincubated for 1 hr followed by H2O2 induction measured after 3 hrs by MTT assay in presence of NBP (reference value: 50.85%). Format: functional. As to conditions: PC-12, read-out: Activity.
The subject of assay [16] is PC-12. Nature of the assay: Antioxidant activity in rat PC12 cells assessed as reduction of H2O2/Fe2+-mediated hydroxyl radical formation at 10 uM preincubated for 1 hr followed by H2O2/Fe2+ addition by Griess assay in presence of NBP. Format: functional. The method in brief: as §2
The test system of assay [17] is PC-12. Description: Antioxidant activity in rat PC12 cells assessed as reduction of NADH-mediated superoxide anion radical formation at 10 uM preincubated for 1 hr followed by NADH addition by NBT assay in presence of NBP. Format: functional. The method in brief:
as §3

Activity calls are given as the source filed them. The calls are words filed in the database; no cut-off is given here.

For the compound `CCCCC(OC(C)=O)c1ccccc1C(=O)Oc1cc(C)nn1-c1ccccc1` (centres undefined), the values for the inhibition at 100 µM in [1] and in [2] were 23% and 15.4%, respectively.
Turning to `CCCCC(OC(C)=O)c1ccccc1C(=O)Oc1cc(C)nn1-c1ccc(Cl)cc1` (centres undefined), the inhibition (commonly the drop in the measured response relative to a control, in per cent) at 100 µM was found to be 29.3% in [1] and 40.3% in assay [2].
In the same order, the values of `CCCCC(OC(C)=O)c1ccccc1C(=O)Oc1cc(C(F)(F)F)nn1-c1ccc(OC)cc1` (centres undefined) are 19.9% and 37.7%.
With `CCCCC(OC(C)=O)c1ccccc1C(=O)Oc1cc(C(F)(F)F)nn1-c1ccc([N+](=O)[O-])cc1` (centres undefined), the inhibition at 100 µM in [1] amounted to 15.4%; in [2] it was 21.3%. Further, the viability at 10 µM in [3] came to 87.3%.
For `CCCCC(OC(C)=O)c1ccccc1C(=O)Oc1cc(C)nn1-c1ccc(OC)cc1` (centres undefined), the inhibition at 100 µM in [1] was determined as 30.2%; in assay [2] it was 29.4%.
For the compound `CCCCC(OC(C)=O)c1ccccc1C(=O)Oc1cc(C)nn1-c1ccc(C)cc1` (centres undefined), the inhibition at 100 µM is 21.3% in assay [1] and 20.5% in assay [2]. In addition, the viability at 10 µM in assay [3] amounted to 86%.
With `CCCCC(OC(C)=O)c1ccccc1C(=O)Oc1cc(C(F)(F)F)nn1-c1ccccc1` (centres undefined), the inhibition at 100 µM in [1] stood at 26.9%; in assay [2], 29.3%.
With `CCCCC(OC(C)=O)c1ccccc1C(=O)Oc1cc(C(F)(F)F)nn1-c1ccc(Cl)cc1` (centres undefined), the inhibition at 100 µM in assay [1] was found to be 23.2%; in [2], 26.6%. Further, the viability at 10 µM in [3] was 83%.
Consider `CC1=NN(c2ccc(F)cc2)C(=O)C1`, for which the inhibition at 100 µM amounted to 13.5% in assay [1] and 24.3% in [2]. In addition, in assay [4], the outcome was Active. Moreover, the Activity in [5] amounted to 31.7447 U/ml; in [6] it was 117.579 U/L.
Regarding `CCCCC(OC(C)=O)c1ccccc1C(=O)Oc1cc(C(F)(F)F)nn1-c1cccc(Cl)c1` (centres undefined), the inhibition at 100 µM amounted to 31.2% in [1] and 21.2% in assay [2].
Take `CCCCC1OC(=O)c2ccccc21` (racemic) [RAC-3-N-BUTYLPHTHALIDE]: the inhibition at 100 µM in [1] came to 22.9%; in assay [7], 28.1%; in [2], 14.1%; in [8], 42.5%. The results for the viability at 10 µM in assay [3] and in assay [9] were 71% and 76.6%, respectively. Moreover, the Activity in assay [5] is on record as 16.2026 U/ml; in assay [10], 36.8347 U/ml; in assay [6], 36.7429 U/L; in [11] it was 140.787 U/L.
Take `CCCCC(OC(C)=O)c1ccccc1C(=O)O` (centres undefined): the figures for the inhibition at 100 µM in assay [1] and in assay [2] were 17.7% and 27.7%, respectively. Besides, the outcome in assay [4] was Active. The Activity in assay [5] turned out to be 17.6015 U/ml; in assay [6], 56.1954 U/L.
For `CC(=O)Oc1ccccc1C(=O)O` [ASPIRIN], in assay [2], the inhibition at 100 µM came to 16.2%. Moreover, the viability at 10 µM in [3] worked out at 77.4%. Moreover, the Activity in assay [5] stood at 30.6956 U/ml; in assay [6] it was 79.3793 U/L.
Consider `CCCCC(OC(C)=O)c1ccccc1C(=O)Oc1cc(C)nn1-c1cccc(Cl)c1` (centres undefined), for which the inhibition at 100 µM came out at 35.2% in [1] and 46.1% in assay [2].
For `CCCCC(OC(C)=O)c1ccccc1C(=O)Oc1cc(C(F)(F)F)nn1-c1ccc(C)cc1` (centres undefined) the same measures were 25.5% and 40.7%.
Consider `CCCCC(OC(C)=O)c1ccccc1C(=O)Oc1cc(C)nn1-c1ccc([N+](=O)[O-])cc1` (centres undefined), for which the results for the inhibition at 100 µM in [1] and in [2] were 33.9% and 39.6%, respectively. Further, the viability at 10 µM in assay [3] was found to be 85.2%.
In the case of `CCCCC(OC(C)=O)c1ccccc1C(=O)Oc1cc(C)nn1-c1ccc(F)cc1` (centres undefined), the inhibition at 100 µM in [1] came to 31.8%; in assay [2] it was 59.9%. Moreover, the viability at 10 µM in assay [3] came out at 93.3%. Further, the viability at 1 µM in assay [12] worked out at 88.1%. Besides, the Activity in assay [5] is 65.51 U/ml; in assay [6], 141.49 U/L.
Turning to `CCCCC(OC(C)=O)c1ccccc1C(=O)Oc1cc(C(F)(F)F)nn1-c1ccc(F)cc1` (centres undefined), the inhibition at 100 µM in [1] is 13.6%; in [2] it was 27.5%.
Take `Clc1ccccc1CN1CCc2sccc2C1` [TICLOPIDINE]: the inhibition at 100 µM in [1] is 11.5%. Moreover, the viability at 10 µM in assay [3] was 67.2%. In addition, the Activity in assay [5] was 15.0616 U/ml; in [6] it was 26.9592 U/L.
In the case of `CC1=NN(c2ccccc2)C(=O)C1` [EDARAVONE], the inhibition at 100 µM is 24.8% in assay [1], 28.1% in [13], 25.5% in assay [2] and 42.5% in assay [14]. The viability at 10 µM turned out to be 76.9% in [3] and 76.6% in assay [15]. Besides, the Activity in assay [5] is recorded as 25.2753 U/ml; in assay [16], 36.8347 U/ml; in [6], 97.6942 U/L; in assay [17] it was 140.787 U/L.

Values taken from ChEMBL document CHEMBL3603784, “Novel hybrids of 3-n-butylphthalide and edaravone: Design, synthesis and evaluations as potential anti-ischemic stroke agents” (2015).
